Assay results reported in ChEMBL document CHEMBL1145200, “4-Benzyl and 4-benzoyl-3-dimethylaminopyridin-2(1H)-ones: in vitro evaluation of new C-3-amino-substituted and C-5,6-alkyl-substituted analogues against clinically important HIV mutant strains” (J Med Chem, 2005).

Tests used:
[1] = system: Human immunodeficiency virus 1; assay: In vitro inhibitory concentration against HIV-1 Y181C mutant strain; assay type: functional, organism-based
Summary of the method: (§1)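 MT4 human T-lymphoblastoid cells, grown in RPMI 1640 with 10% fetal calf serum and antibiotics at 37 °C under 5% CO2. Mutant HIV-1 strains were added at 200 CCID50/well with 30 000 cells/well across a compound concentration range. After 5 days at 37 °C, viability was read by MTT colorimetry. EC50 is the concentration giving 50% infection relative to the drug-free control.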

[2] = system: Human immunodeficiency virus 1; assay: Selective index value (ratio of CC50 to IC50 value)against HIV LAI cell line; assay type: functional
Summary of the method: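 Ratio of CC50 to IC50 against LAI. CC50 came from mock-infected MT4 cultures (30 000 cells/well) given the same compound concentration range, run in parallel with LAI-infected cultures (200 CCID50/well). Incubation was 5 days at 37 °C in 5% CO2, with MTT viability read-out.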

[3] = system: Human immunodeficiency virus 1; assay: In vitro inhibitory concentration against HIV K103N mutant strain; assay type: functional, organism-based; summary of the method: as §1
[4] = system: Human immunodeficiency virus 1; assay: In vitro inhibitory concentration against HIV LAI cell line; assay type: functional, organism-based; conditions: Human immunodeficiency virus 1, LAI
Summary of the method: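 HIV-1 LAI was added at 200 CCID50/well to MT4 human T-lymphoblastoid cells (30 000 cells/well) across a concentration range of compound. Cells were grown in RPMI 1640 with 10% fetal calf serum and antibiotics. After 5 days at 37 °C in 5% CO2, cell viability was read by MTT colorimetry. EC50 was the concentration giving 50% infection versus the drug-free control.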

[5] = system: Human immunodeficiency virus 1; assay: In vitro inhibitory concentration against HIV Y188L mutant strain; assay type: functional, organism-based; summary of the method: as §1
[6] = system: Human immunodeficiency virus 1; assay: In vitro inhibitory concentration against HIV L100I mutant strain; assay type: functional, organism-based; summary of the method: as §1
[7] = system: Human immunodeficiency virus 1; assay: In vitro inhibitory concentration value against HIV K103N and Y181C mutant strain; assay type: functional, organism-based; summary of the method: as §1
[8] = system: Human immunodeficiency virus 1; assay: In vitro inhibitory concentration against HIV L100I and K103N mutant strain; assay type: functional, organism-based; summary of the method: as §1
[9] = system: Human immunodeficiency virus 1; assay: In vitro inhibitory concentration against HIV F227L and V106A mutant strain; assay type: functional, organism-based; summary of the method: as §1

SMILES | IC50 [1] [nM] | SI [2] | IC50 [3] [nM] | IC50 [4] [nM] | IC50 [5] [µM] | IC50 [6] [nM] | IC50 [7] [nM] | IC50 [8] [nM] | IC50 [9] [nM]
CCC(=O)Nc1c(Cc2cc(C)cc(C)c2)c(CC)c(C)[nH]c1=O | 100000 | 25 | 100000 | 3980 |  |  |  |  | 
CCc1c(C)[nH]c(=O)c(NC(C)=O)c1Cc1cc(C)cc(C)c1 | 25100 | 251 | 20000 | 398 | 100 |  |  |  | 
CCNc1c(Cc2cc(C)cc(C)c2)c(CC)c(C)[nH]c1=O | 100000 | 126 | 316 | 16 | 100 |  |  |  | 
CCCN(C)c1c(Cc2cc(C)cc(C)c2)c(CC)c(C)[nH]c1=O | 398 | 6310 | 100 | 16 |  |  |  |  | 
CCOCCN(C)c1c(Cc2cccc(C)c2)c(CC)c(C)[nH]c1=O |  | 7940 |  | 13 |  |  |  |  | 
CCCc1c(C)[nH]c(=O)c(N(C)C)c1Cc1cc(C)cc(C)c1 | 316 | 2000 | 79 | 50 | 0.631 |  |  |  | 
CCc1c(C)nc(O)c(N(C)C)c1C(=O)c1cccc(C)c1 |  | 39800 |  | 2.5 | 2 |  |  |  | 
CCc1c(C)[nH]c(=O)c(N(CC)CC)c1Cc1cc(C)cc(C)c1 | 1260 | 6310 | 398 | 16 | 2.51 |  |  |  | 
CCc1c(C)[nH]c(=O)c(N2CCCCC2)c1Cc1cc(C)cc(C)c1 | 39800 | 158 | 63100 | 631 |  |  |  |  | 
CCc1c(C)[nH]c(=O)c(N(C)CCCO)c1Cc1cccc(C)c1 | 1580 | 31600 | 316 | 3 | 5.01 |  |  |  | 
COCCCc1c(C)nc(O)c(N(C)C)c1C(=O)c1cc(C)cc(C)c1 | 50 | 12600 | 10 | 2 | 0.2 | 8 |  |  | 
CCc1[nH]c(=O)c(N(C)C)c(Cc2cc(C)cc(C)c2)c1C | 251 | 10000 | 100 | 10 | 5.01 |  |  |  | 
CCc1c(C)[nH]c(=O)c(N(C)CCO)c1Cc1cccc(C)c1 | 1260 | 7940 | 794 | 5 | 12.6 |  |  |  | 
CCCCNc1c(Cc2cc(C)cc(C)c2)c(CC)c(C)[nH]c1=O | 5010 | 398 | 2000 | 126 |  |  |  |  | 
CCc1c(C)[nH]c(=O)c(N(C)CCCCCO)c1Cc1cc(C)cc(C)c1 | 126 | 12600 | 100 | 4 | 2.51 |  |  |  | 
Cc1cccc(C(=O)c2c(C)c(C)nc(O)c2N(C)C)c1 | 2000 | 6310 | 398 | 16 | 50.1 |  |  |  | 
CCc1c(C)[nH]c(=O)c(NC(=S)Nc2ccccc2)c1Cc1cccc(C)c1 |  | 25 |  | 3160 |  |  |  |  | 
CCc1c(C)nc(O)c(NC(=S)NC(=O)c2ccccc2)c1Cc1cccc(C)c1 | 100000 | 16 | 100000 | 6310 | 100 |  |  |  | 
CCc1c(C)[nH]c(=O)c(NCc2ccccc2)c1Cc1cc(C)cc(C)c1 | 10000 | 251 | 3160 | 251 |  |  |  |  | 
CCc1c(C)[nH]c(=O)c(N(C)CCCC#N)c1Cc1cccc(C)c1 | 2000 | 12600 | 316 | 5 | 3.16 |  |  |  | 
Cc1cc(C)cc(Cc2cc(C)[nH]c(=O)c2N(C)C)c1 | 79400 | 251 | 31600 | 398 | 100 |  |  |  | 

SMILES | IC50 [1] [nM] | SI [2] | IC50 [3] [nM] | IC50 [4] [nM] | IC50 [5] [µM] | IC50 [6] [nM] | IC50 [7] [nM] | IC50 [8] [nM] | IC50 [9] [nM]
Cc1cc(C)cc(Cc2c(CC(C)C)c(C)[nH]c(=O)c2N(C)C)c1 | 158 | 2000 | 63 | 50 | 0.398 |  |  |  | 
CCNC(=S)Nc1c(Cc2cccc(C)c2)c(CC)c(C)[nH]c1=O |  | 4 |  | 25100 |  |  |  |  | 
CCc1c(C)[nH]c(=O)c(N2CCOCC2)c1Cc1cc(C)cc(C)c1 | 10000 | 251 | 100000 | 158 |  |  |  |  | 
CCc1c(C)[nH]c(=O)c(N(C)CCCSC)c1Cc1cc(C)cc(C)c1 | 501 | 398 | 1000 | 25 |  |  |  |  | 
CCCCN(CCCC)c1c(Cc2cc(C)cc(C)c2)c(CC)c(C)[nH]c1=O | 100000 | 2 | 100000 | 50100 |  |  |  |  | 
CCc1c(C)[nH]c(=O)c(N(C)CC#N)c1Cc1cccc(C)c1 | 1580 | 25100 | 316 | 4 | 12.6 |  |  |  | 
CCc1c(C)[nH]c(=O)c(NC=O)c1Cc1cc(C)cc(C)c1 | 7940 | 1260 | 794 | 79 | 0.316 |  |  |  | 
CCc1c(C)[nH]c(=O)c(NC)c1Cc1cc(C)cc(C)c1 | 1000 | 5010 | 79 | 10 | 2 |  |  |  | 
CCc1c(C)[nH]c(=O)c(-n2cccc2)c1Cc1cc(C)cc(C)c1 | 1260 | 1260 | 398 | 12.6 | 2 |  |  |  | 
CCc1nc(O)c(N(C)C)c(C(=O)c2cccc(C)c2)c1C |  | 1000 |  | 100 |  |  |  |  | 
CCc1c(C)[nH]c(=O)c(N(Cc2ccccc2)Cc2ccccc2)c1Cc1cc(C)cc(C)c1 | 79400 | 1 | 50100 | 100000 |  |  |  |  | 
CCc1c(C)[nH]c(=O)c(N(C)CCCCCO)c1Cc1cccc(C)c1 | 1580 | 6310 | 501 | 10 | 5.01 |  |  |  | 
Cc1cc(C)cc(Cc2c(C)c(C)[nH]c(=O)c2N(C)C)c1 | 398 | 2000 | 398 | 5 | 3.16 |  |  |  | 
Cc1cc(C)cc(Cc2c(C)c(C(C)C)[nH]c(=O)c2N(C)C)c1 |  | 126 |  | 794 |  |  |  |  | 
COCCc1c(C)nc(O)c(N(C)C)c1C(=O)c1cccc(C)c1 | 1260 | 7940 | 158 | 4 | 10 |  |  |  | 
CCc1c(C)[nH]c(=O)c(NC(N)=S)c1Cc1cccc(C)c1 |  | 316 |  | 316 |  |  |  |  | 
Cc1cc(C)cc(Cc2cc[nH]c(=O)c2N(C)C)c1 | 100000 | 10 | 39800 | 7940 |  |  |  |  | 
CCc1c(C)[nH]c(=O)c(N(C)CCC#N)c1Cc1cccc(C)c1 |  | 6310 |  | 16 |  |  |  |  | 
CCCNc1c(Cc2cc(C)cc(C)c2)c(CC)c(C)[nH]c1=O | 15800 | 398 | 1580 | 20 | 100 |  |  |  | 
CCc1c(C)[nH]c(=O)c(N(C)CCOC)c1Cc1cccc(/C=C/C#N)c1 | 40 | 10000 | 20 | 1 | 0.316 | 8 | 398 | 50 | 1000
CCCC(=O)Nc1c(Cc2cc(C)cc(C)c2)c(CC)c(C)[nH]c1=O | 100000 | 1 | 100000 | 100000 |  |  |  |  | 
